The species entered for assay [1] is Mus musculus. Description: Ratio of rotarod to Straub-tail activity, which indicates the dose exhibiting muscle relaxant activity versus that producing sedation. It is filed as functional. The method in brief: (§1)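 Ratio of rotorod ED50 (po) to Straub tail ED50 (po), both measured in mice with oral dosing. Indicates separation between the muscle-relaxant dose and the sedating dose.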
(The rotarod test checks motor coordination on a turning rod.)

Assay [2] deals with Rattus norvegicus. In words: Percent inhibition for analgesic activity by trypsin-induced hyperalgesia assay at 20 mg/kg by oral administration in rats. The format is functional. The method, boiled down: (§2)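 Rat trypsin-induced hyperalgesia (mild analgesia). Percent inhibition at a single oral dose of 20 mg/kg. Each compound tested two or three times; average variation approximately 5%.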

Assay [3] has as its system Mus musculus. Description: Effective dose required for muscle relaxation by oral administration in mouse using Straub-tail (ST) assay. The format is functional. The method in brief:
(§3)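 Mouse morphine-induced Straub tail assay, scoring inhibition of sacro-coccygeus dorsalis contraction. Dosed ip or po, generally at a minimum of three doses with N = 6 animals per dose group.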

For assay [4], the system named is Rattus norvegicus. In words: Percent inhibition for analgesic activity by trypsin-induced hyperalgesia assay at 20 mg/kg by oral administration in rats. It is filed as functional. The method in brief:
as §2

For assay [5], the system named is Rattus norvegicus. In words: Antiinflammatory activity in cells using Carrageenan pleurisy assay by oral administration. The format is functional. The method in brief:
(§4)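 Rat carrageenan pleurisy, 3 h. Compounds given orally, with separate read-outs for pleural cell counts and edema. ED50 reported in mg/kg po. Each compound tested two or three times; average variation approximately 10%.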

Assay [6] has as its system Rattus norvegicus. In words: Antiinflammatory activity in edema by Carrageenan pleurisy assay by oral administration. It is filed as functional. The method, boiled down: as §4
Assay [7] relates to Rattus norvegicus. In words: Effective dose required for analgesic activity by trypsin-induced hyperalgesia assay at 20 mg/kg by oral administration in rats. The format is functional. The method, boiled down:
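Rat trypsin-induced hyperalgesia (mild analgesia) with oral dosing. ED50 reported in mg/kg po. Each compound tested two or three times; average variation approximately 5%.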

Assay [8] relates to Mus musculus. In words: Effective dose required for muscle relaxation by intraperitoneal administration in mouse using Straub-tail (ST) assay. It is filed as functional. The conditions noted are these: ip. The method in brief:
as §3

In assay [9] the test system is Mus musculus. Description: Sedation caused by oral administration was estimated using rotarod (RR) assay. It is filed as functional. The method in brief:
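Mouse rotorod test for sedation, oral dosing, generally at a minimum of three doses with N = 6 animals per dose group.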

Assay [10] concerns Mus musculus. In words: (§5) Percent effect profile muscle relaxation at 100 mg/kg by intraperitoneal administration in mouse using Straub-tail (ST) assay. As to conditions: ip. The format is functional. The method in brief:
(§6)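 Mouse morphine-induced Straub tail assay, scoring inhibition of sacro-coccygeus dorsalis contraction. Single ip dose of 100 mg/kg; percent effect reported. Compounds above 50% inhibition were then tested orally.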

The test system of assay [11] is Rattus norvegicus. In words: Percent inhibition for analgesic activity by trypsin-induced hyperalgesia assay at 20 mg/kg by oral administration in rats; ND is no data. The format is functional. The method in brief:
as §2

Assay [12] has as its system Mus musculus. The description is as §5. It is filed as functional. As to conditions: ip. The method in brief:
as §6
This is another data set of the same source.

The test system of assay [13] is Rattus norvegicus. Description: Antiinflammatory activity in cells by Carrageenan pleurisy assay by oral administration at 20 mg/kg. The format is functional. The method, boiled down: (§7)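 Rat carrageenan pleurisy, 3 h. Single oral dose of 20 mg/kg, with separate read-outs for pleural cell counts and edema as percent inhibition. Each compound tested two or three times; average variation approximately 10%.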

Assay [14] relates to Rattus norvegicus. In words: Antiinflammatory activity in edema by Carrageenan pleurisy assay by oral administration at 20 mg/kg. It is filed as functional. The method, boiled down:
as §7

The species named for assay [15] is Mus musculus. Description: Effective dose required to produce analgesic activity was measured by mouse hot plate assay. The format is functional. Background: Hot-plate and tail-flick tests time the reaction to a heat stimulus.
Assay [16] concerns the target T1, Amine oxidase [flavin-containing] B (Homo sapiens, UniProt P27338).
T1 sequence (P27338 whole entry): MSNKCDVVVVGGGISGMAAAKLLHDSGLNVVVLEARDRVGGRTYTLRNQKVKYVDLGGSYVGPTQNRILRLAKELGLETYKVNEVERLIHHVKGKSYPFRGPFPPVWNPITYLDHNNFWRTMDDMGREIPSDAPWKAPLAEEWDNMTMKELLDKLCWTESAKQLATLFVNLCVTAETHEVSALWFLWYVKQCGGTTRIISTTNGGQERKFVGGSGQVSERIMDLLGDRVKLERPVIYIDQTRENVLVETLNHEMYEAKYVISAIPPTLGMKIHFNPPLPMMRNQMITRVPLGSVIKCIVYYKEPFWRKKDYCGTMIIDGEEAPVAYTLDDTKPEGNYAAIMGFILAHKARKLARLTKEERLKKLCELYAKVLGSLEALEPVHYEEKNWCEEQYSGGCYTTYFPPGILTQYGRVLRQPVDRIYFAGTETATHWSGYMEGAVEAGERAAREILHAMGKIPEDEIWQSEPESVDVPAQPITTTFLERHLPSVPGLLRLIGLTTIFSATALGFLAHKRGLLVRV
In words: Inhibitory concentration against Monoamine oxidase B (MAO-B).

Assay [17] is described as follows: Effective dose required to produce analgesic activity in the phalanges algesia assay by oral administration. It is filed as functional.
Assay [18] relates to Rattus norvegicus. In words: Effective dose required for muscle relaxation after oral administration in Wistar rats by pull-up test.
The subject of assay [19] is Rattus norvegicus. In words: Effective dose required for sedation in Wistar rats evaluated by loss of righting reflex by oral administration. The format is functional. The method in brief:
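Sedation in Wistar rats scored as loss of righting reflex (ability to stay upright) after oral dosing. ED50 reported in mg/kg po.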

Assay [20] concerns the target T2, Amine oxidase [flavin-containing] A (Homo sapiens, UniProt P21397).
T2 sequence (P21397 whole entry): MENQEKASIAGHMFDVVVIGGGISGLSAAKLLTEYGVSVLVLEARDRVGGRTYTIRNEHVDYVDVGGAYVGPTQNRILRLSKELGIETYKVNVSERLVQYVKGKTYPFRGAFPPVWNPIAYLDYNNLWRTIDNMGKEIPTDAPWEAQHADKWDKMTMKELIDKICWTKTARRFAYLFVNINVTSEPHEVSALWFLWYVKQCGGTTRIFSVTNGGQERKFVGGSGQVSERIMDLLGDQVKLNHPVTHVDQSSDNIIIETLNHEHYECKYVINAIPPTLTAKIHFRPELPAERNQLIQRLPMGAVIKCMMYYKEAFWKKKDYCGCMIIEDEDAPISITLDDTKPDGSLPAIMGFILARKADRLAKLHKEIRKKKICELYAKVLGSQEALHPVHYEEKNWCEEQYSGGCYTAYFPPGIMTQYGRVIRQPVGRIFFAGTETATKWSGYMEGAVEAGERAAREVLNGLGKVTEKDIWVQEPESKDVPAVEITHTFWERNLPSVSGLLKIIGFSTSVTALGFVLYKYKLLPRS
Description: Inhibitory concentration against Monoamine oxidase A (MAO-A).

The test system of assay [21] is Rattus norvegicus. Description: Effective dose required to produce analgesic activity in the trypsin hyperalgesia assay by oral administration.
Assay [22] deals with Rattus norvegicus. Description: Antiinflammatory activity in cells by Carrageenan pleurisy assay by oral administration. The format is functional. The method, boiled down: as §4
Assay [23] relates to Mus musculus. Description: Evaluated for sedation in mice by loss of righting reflex up to a dose of 200 mg/kg by oral administration; No loss of righting reflex. It is filed as functional, organism-based. Set-up: dose 200 mg/kg.
Assay [24] has as its system Rattus norvegicus. Description: Effective dose required for muscle relaxation after oral administration in Lewis rats by pull-up test.
Assay [25] in a line: Effective dose required to produce analgesic activity in the adjuvant arthritis hyperalgesia assay by oral administration. The format is functional.
The species named for assay [26] is Mus musculus. In words: Ratio of rotarod to straub tail activity, which indicates the dose exhibiting muscle relaxant activity versus that producing sedation. It is filed as functional. The method in brief: as §1

We go through eleven compounds from ChEMBL document CHEMBL1144887, “Indanylidenes. 1. Design and synthesis of (E)-2-(4,6-difluoro-1-indanylidene)acetamide, a potent, centrally acting muscle relaxant with antiinflammatory and analgesic activity” (J Med Chem, 2003).

pIC50: −log10 of the molar value.

Usually inhibition in vivo stands for the share of the control response that was lost under treatment. For orientation: ED50 means the dose at which the effect has come halfway, by size or by number of responders. What is called pIC50 is the negative decadic logarithm of the IC50, by convention in mol/L.

For the compound `NC(=O)/C=C1\CCc2ccc(F)cc21`, the Ratio in the assay listed under Mus musculus [1] amounted to 1.6. The inhibition in vivo at 20 mg/kg with Rattus norvegicus [2] turned out to be 14%; with Rattus norvegicus [4] it was 60%. For the same compound, the ED50 is 56 mg/kg with Mus musculus [3]; 21 mg/kg in the assay with Rattus norvegicus [5]; 20 mg/kg with Rattus norvegicus [6]; 16 mg/kg in the assay with Rattus norvegicus [7]; 22 mg/kg with Mus musculus [8]; 90 mg/kg in the assay with Mus musculus [9].
In turn, `O=C(/C=C1\CCc2ccc(F)cc21)NCc1ccccc1` yielded an inhibition in vivo at 20 mg/kg in the assay with Rattus norvegicus [4] of 8%. The compound further yielded an inhibition in vivo at 100 mg/kg with Mus musculus [10] of 17%. The ED50 in the assay with Rattus norvegicus [5] stood at 16 mg/kg; in the assay on Rattus norvegicus [6], 8 mg/kg.
Take `O=C(/C=C1\CCc2ccc(F)cc21)Nc1ccccc1`: the inhibition in vivo at 100 mg/kg in the assay on Mus musculus [10] came to 83%. Besides, the ED50 with Rattus norvegicus [5] is 8 mg/kg.
For `Cc1ccc2c(c1)/C(=C/C(N)=O)CC2`, the inhibition in vivo at 20 mg/kg with Rattus norvegicus [11] turned out to be 14%. Further, in the assay with Mus musculus [12], the inhibition in vivo at 100 mg/kg stood at 33%.
As to `CNC(=O)/C=C1\CCc2cc(F)c(F)cc21`, the inhibition in vivo at 20 mg/kg in the assay with Rattus norvegicus [2] came out at 100%. For the same compound, the median effective dose (ED50) with Mus musculus [3] came out at 96 mg/kg; in the assay with Rattus norvegicus [5] it was 18 mg/kg; in the assay with Rattus norvegicus [6], 11 mg/kg; in the assay with Rattus norvegicus [7], 9 mg/kg. This compound also came in with an inhibition in vivo at 100 mg/kg in the assay with Mus musculus [12] of 100%.
In the case of `O=C(/C=C1\CCc2ccc(F)cc21)NC1CCCC1`, the inhibition in vivo at 20 mg/kg in the assay on Rattus norvegicus [4] was 6%. Moreover, the inhibition in vivo at 100 mg/kg with Mus musculus [10] was 0%. Further, the results for the ED50 with Rattus norvegicus [5] and with Rattus norvegicus [6] were 14 mg/kg and 11 mg/kg, respectively.
Take `O=C(/C=C1\CCc2c(F)cccc21)NC1CC1`: it took a dose of 126 mg/kg to reach the 50% effect level in the assay with Mus musculus [3] (ED50). Further, the values for the inhibition in vivo at 20 mg/kg in the assay with Rattus norvegicus [13] and in the assay with Rattus norvegicus [14] were 29% and 18%, respectively. In the assay with Mus musculus [12], this compound displayed an inhibition in vivo at 100 mg/kg of 100%.
Turning to `CNC(=O)/C=C1\CCc2c(F)cc(F)cc21`, the ED50 in the assay on Mus musculus [3] worked out at 45 mg/kg; in the assay with Rattus norvegicus [7], 13 mg/kg. In the assay on Rattus norvegicus [4], this compound displayed an inhibition in vivo at 20 mg/kg of 65%. Further, testing at 100 mg/kg in the assay on Mus musculus [12] gave an inhibition in vivo of 100%.
Take `NC(=O)/C=C1\CCc2c(F)cc(F)cc21`: the ED50 is 30 mg/kg in the assay filed under Mus musculus [15]; 69 mg/kg in the assay on Mus musculus [3]; 20 mg/kg in assay [17]; 64 mg/kg in the assay on Rattus norvegicus [18]; 200 mg/kg in the assay on Rattus norvegicus [19]; 22 mg/kg in the assay on Rattus norvegicus [21]. In addition, the ED50 in the assay on Rattus norvegicus [22] was 19 mg/kg; in the assay with Mus musculus [23], “No loss of righting reflex”; in the assay on Rattus norvegicus [6] it was 15 mg/kg; in the assay with Rattus norvegicus [7], 4 mg/kg; in the assay on Rattus norvegicus [24] it was 18 mg/kg; in [25], 21 mg/kg. Besides, the ED50 with Mus musculus [9] was 138 mg/kg. Besides, the pIC50 was 6.70 in assay [16] and 4.96 in assay [20]. For the same compound, in the assay on Rattus norvegicus [4], at 20 mg/kg the inhibition in vivo was 100%. The inhibition in vivo at 100 mg/kg with Mus musculus [10] worked out at 67%; in the assay with Mus musculus [12] it was 100%.
For `C/C(=C\C(=O)NC1CC1)c1cccc(F)c1`, the Ratio in the assay filed under Mus musculus [1] came out at 0.6. In addition, the ED50 in the assay on Mus musculus [3] is 122 mg/kg; in the assay on Mus musculus [8], 46 mg/kg; in the assay on Mus musculus [9], 71 mg/kg.
Consider `NC(=O)/C=C1\CCc2ccccc21`, for which the inhibition in vivo at 20 mg/kg in the assay on Rattus norvegicus [2] was determined as 88%. Besides, the ED50 in the assay with Mus musculus [3] was 108 mg/kg; with Rattus norvegicus [7], 9 mg/kg; in the assay with Mus musculus [8], 31 mg/kg; in the assay on Mus musculus [9] it was 164 mg/kg. Moreover, the Ratio in the assay listed under Mus musculus [26] is recorded as 1.5.
